# Screening results (PubChem)
# In the library only some 2.6% were active in any assay of this set; here they are far more common.
# Vif inh = inhibitors of HIV Vif; AID 602346; HEK293T cells, Vif self-association by quenched fluorescence, imaging, 24 h; 340,000 tested, 0.35% active; inhibition, % at 7.49 µM; in the data active = inhibition above about 50%, passing the limit was not always enough
# rRNA inh HTS = inhibitors of bacterial rRNA selective over humanized ribosomes | E. coli WT GFP vs humanized-ribosome RFP mutants, fluorescence, 24 h; stronger effect = lower value; DMSO median 0, no signal -100 | GFP signal change (wild-type ribosome), % (no concentration beside the values) | 350,000 tested, 1.6% active;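 active = significant combined selectivity score with lowered wild-type GFP, culture density cut under 30%, mutant RFP and density less affected; inactive = any of these conditions unmet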
# S100A4 MyoIIA = S100A4-myosin IIA interaction inhibition | 360,000 tested, 0.14% active | inhibition, % at 10.7 µM | AID 652163 | S100A4/TAMRA-MyoIIA peptide fluorescence polarization;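 active = mean inhibition of at least 70% across replicates, with every replicate also reaching that level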
# Target sequence (P26447 whole entry, looked up): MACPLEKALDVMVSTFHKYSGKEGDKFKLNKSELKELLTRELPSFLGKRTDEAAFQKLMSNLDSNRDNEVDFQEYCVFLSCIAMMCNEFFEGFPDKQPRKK
#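 Material: S100A4 monomer protein / Buffer or medium: 50 mM HEPES pH 7.2, 10 mM CaCl2, 100 mM KCl / Times: 5 min incubation before reading / Benchmarks: neutral control DMSO, positive control TFP / Reagent: labelled myosin peptide probe, 5 nM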
# miR122 inh = blocks miR-122 activity in Huh7 sensor cells. 340,000 tested, 0.3% active. Huh7 miR-122 Renilla luciferase sensor, 48 h; neutral wells = 0, positive control = 100. activation (reporter increase), % at 12.5 µM;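 active = mean replicate activation score at least 90 and every replicate individually at or above 90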;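 also: higher luciferase means less miR-122 activity so hits act as miR-122 inhibitors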
# FN deposit inh = fibronectin deposition inhibition; inhibition, % at 12.6 µM; 350,000 tested, 0.086% active; AH1F fibroblasts, Alexa488-fibronectin deposition fluorescence, overnight;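 active = mean inhibition across replicates of 30% or more, regardless of how many single replicates reach that level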;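 also: positive control wells lacked labelled fibronectin entirely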
#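 Material – AH1F fibroblast monolayer, labelled fibronectin deposition · Reagent – labelled fibronectin 24 nM · Timing – 1 h adhesion, overnight exposure · Measured by – fluorescence at 485 nm excitation, 525 nm emission · Read-out – inhibition of fibronectin deposition signal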
# Env fusion inh = HIV envelope-mediated fusion inhibition; inhibition, % at 12.3 µM; HeLa-JRFL Env/CEM21 cell fusion, luciferase; 360,000 tested, 1.1% active;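 active = mean replicate inhibition score of at least 50 and every replicate individually at or above 50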;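 also: 0% = plate neutral controls and 100% = maraviroc near 300 nM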
# The depositor's hits bear a star; nt = not tested or not shown; [ ] = another dose, or the depositor's remark.
SMILES,Vif inh,rRNA inh HTS,S100A4 MyoIIA,miR122 inh,FN deposit inh,Env fusion inh
O=C(Cc1cccnc1)N[C@H]1CC[C@H](CCn2cc(Cc3ccccc3)nn2)O[C@H]1CO,nt,-0.5,9.9,nt,nt,0.2[16.7 µM]
FC(F)(F)c1cc(-c2ccco2)nc(NCc2cccnc2)n1,-0.4,nt,nt,6.0,7.2,-88.9
CO[C@@H]1CN(C)C(=O)c2ccc(NC(=O)C3CC3)cc2OC[C@@H](C)N(C(=O)c2ccccn2)C[C@H]1C,nt,4.2,-1.5,nt,-17.1,nt
CS(=O)(=O)N1CCCCN2[C@H](C1)[C@@H](c1ccc(-c3cccc(C#N)c3)cc1)[C@@H]2CO,nt,1.8,10.4,0.6[16.7 µM],nt,nt
C[C@H](CO)N1C[C@H](C)[C@H](CN(C)Cc2ccc(C(=O)Nc3ccccc3N)cc2)Oc2ccc(NC(=O)Nc3cccc4ccccc34)cc2CC1=O,nt,-1.7,3.4,96.2*[16.7 µM],nt,-24.5[16.7 µM]
COCCN(C(=O)CCC(=O)Nc1cc(C)on1)C(C(=O)NC1CCCC1)c1ccccc1C (stereo unspecified),15.9,6.2,-3.4,nt,-13.3,-20.4
C[C@@H]1CCCCO[C@H](CN(C)Cc2ccc(C(F)(F)F)cc2)[C@H](C)CN([C@H](C)CO)C(=O)c2cc(NS(C)(=O)=O)ccc2O1,nt,-3.2,nt,-1.0[16.7 µM],nt,29.8[16.7 µM]
N#Cc1c(NC(=O)c2cccc(S(=O)(=O)Nc3ccc(C(=O)O)cc3)c2)sc2c1CCCC2,8.0,-24.2*,0.9,-1.2,-0.3,-3.3
CCCC(C)C(=O)Nc1ccc(S(N)(=O)=O)cc1 (stereo unspecified),2.7,4.5,-3.8,1.6,4.1,-0.3
CCCNC(=O)N[C@@H]1C=C[C@@H](CC(=O)NC2CCCCC2)O[C@@H]1CO,nt,1.7,5.4,nt,0.3,-19.8[16.7 µM]
Cc1cc(CNC(=O)COc2ccc(C)c(C)c2)c2ccccc2n1,-14.7,-24.9*,1.3,0.5,nt,30.0
CCN(Cc1ccncc1)C(=O)c1ccc2c(c1)S(=O)(=O)c1ccccc1C2=O,-5.1,-8.9,2.1,0.9,39.0*,5.7
Cc1ccc(NC(=O)CNCc2ccccc2)c(Br)c1,-2.3,-27.6*,-4.5,nt,-13.3,-12.5
COc1ccc(CNC(=O)C(c2ccco2)N(C(=O)c2csnn2)c2cccc(C)c2C)cc1 (stereo unspecified),nt,nt,nt,97.4*,nt,nt
O=C1CCCCC1Sc1nnc(-c2ccc3c(c2)OCO3)o1 (stereo unspecified),11.0,-17.2,0.5,nt,-9.7,67.6*
COC(=O)C1=CN(c2ccc(OC)cc2OC)C(N)=C(C#N)C1c1ccc(OC)cc1 (stereo unspecified),nt,-25.8*,35.0,nt,nt,-0.1
COc1cc(/C=C/C(=O)OCC(=O)NC(=O)NC(C)C)ccc1OCC#N,-0.9,nt,nt,22.7,-4.1,11.7
COc1ccc(-c2cccc(-c3cc(=O)oc4cc(OC)c(OC)c(OC)c34)c2)cc1,-0.3,18.2,-5.0,9.8,nt,50.0*
O=C(Cn1nc(C(F)F)cc1C(F)F)NNC(=S)Nc1ccc([N+](=O)[O-])cc1,-11.2,-17.6*,-1.6,nt,2.4,19.6
S=c1[nH]nc(-c2ccc3ccccc3n2)n1-c1ccccc1,5.3,2.2,1.2,-3.7,9.3,6.8
COc1ccc2c3c([nH]c2c1)[C@H](CO)N(Cc1cc(F)ccc1F)CC31CN(C(C)=O)C1,nt,-1.5,-7.8,nt,nt,nt
CCOc1cc(S(=O)(=O)NCc2ccccc2)c(OCC)cc1-n1cnnn1,16.2,-0.6,-7.8,21.6,-1.9,-19.4
CC(C)(C)c1ccc(-c2noc(CCC(=O)NCC3CCCO3)n2)cc1 (stereo unspecified),-3.1,nt,nt,3.2,-3.5,75.0*
CCCCN(C)c1c(C)nc2ccc(C(=O)N(CC)CCN(C)C)cn12,-6.3,1.9,0.2,-11.7,15.4,62.6*
COc1ccc(-c2ccc(CCC(=O)O)n2-c2ccccc2O)cc1,4.4,-0.1,-1.0,10.6,-2.5,-0.2
SMILES,Vif inh,rRNA inh HTS,S100A4 MyoIIA,miR122 inh,FN deposit inh,Env fusion inh
COc1ccc(NC(=O)Nc2ccc3c(c2)C(=O)N([C@H](C)CO)C[C@@H](C)[C@H](CN(C)S(=O)(=O)c2ccc(Cl)cc2)OCCCC[C@H](C)O3)cc1,nt,-2.4,2.7,-10.0[16.7 µM],-22.0,22.7[16.7 µM]
Cc1ccc(-c2ccc3c(c2)O[C@@H](CN(C)Cc2ccncc2)[C@H](C)CN([C@H](C)CO)S3(=O)=O)cc1,nt,-13.9,-2.8,1.0[16.7 µM],19.6,89.9*[16.7 µM]
COc1ccc(N=c2scc(-c3ccc(OC)cc3)n2CCO)cc1,-39.2,nt,nt,5.7,4.8,71.3*
COc1ccccc1N(C(C)=O)C1=C(Cl)C(=O)c2ccccc2C1=O,nt,-8.7,-2.1,-17.5,42.2*,15.2
Oc1ccc2ccccc2c1CNc1ccc2ccccc2c1,-0.9,-58.4,-2.8,19.8,11.3,-13.9
CCCC(=O)Nc1ccc(C(=O)NNC(=S)NC(=O)c2cccs2)cc1,1.9,nt,nt,3.8,2.7,-5.9
C[C@@H]1CN([C@H](C)CO)S(=O)(=O)c2ccc(-c3ccccc3)cc2O[C@@H]1CN(C)Cc1ccccc1,nt,-25.4,nt,34.8[16.7 µM],7.9,64.6*[16.7 µM]
CCCCCCCCN1C(=O)[C@H](CC(=O)NCCCC)C[C@@]2(C(=O)OCC)CCCC=C12,nt,nt,1.4,nt,16.1,96.7*
O=C(NCCCN1CCCC1=O)Nc1ccc(Cl)cc1Cl,-2.7,0.2,1.9,nt,-10.7,-5.6
O=C(COc1ccc(Cl)cc1)Nc1nnc(-c2ccco2)o1,-8.2,-34.9*,6.4,nt,nt,-9.7
C[C@@H]1CN([C@@H](C)CO)C(=O)c2cc(NC(=O)Nc3ccc(C(F)(F)F)cc3)ccc2O[C@H]1CN(C)Cc1ccc(C(F)(F)F)cc1,nt,0.3,-17.5,-0.6[16.7 µM],nt,6.6[16.7 µM]
C[C@H](CO)N1C[C@H](C)[C@@H](CN(C)Cc2ccc(C(=O)Nc3ccccc3N)cc2)Oc2ccc(NC(=O)CCC(F)(F)F)cc2CC1=O,nt,3.6,-10.3,nt,-13.9,nt
COc1ccc(-n2c(CCC(=O)O)ccc2-c2ccccc2)cc1,8.2,-25.4*,-4.6,-1.9,-3.2,-1.0
CCC(=O)N(C)C[C@H]1Oc2cc(C#CC3CC3)ccc2S(=O)(=O)N([C@H](C)CO)C[C@@H]1C,nt,0.3,-6.4,9.9[16.7 µM],nt,-19.7[16.7 µM]
O=C1NCCCOCc2cn(nn2)CC[C@H]1Cc1ccc(-c2ccccc2)cc1,nt,-0.5,nt,nt,-22.0,nt
COCC#Cc1cnc2c(c1)C(=O)N([C@H](C)CO)C[C@H](C)[C@@H](CN(C)Cc1ccc3c(c1)OCO3)O2,nt,-0.9,17.2,-2.5[16.7 µM],-10.0,-1.1[16.7 µM]
